ChEMBL document CHEMBL2069298, “Putative mycobacterial efflux inhibitors from the seeds of Aframomum melegueta” (J Nat Prod, 2012)
In brackets after ≈: the same amount, converted by molar mass.

Experiments:
[1] = tested on: Mycolicibacterium smegmatis; assay: Antimicrobial activity against Mycobacterium smegmatis str. MC2 155 ATCC 700084 incubated for 72 hrs in 7H9 T medium supplemented with 10% Middlebrook ADC enrichment by MTT assay; type: functional; conditions: MC2 155 ATCC 700084, 72 h
How it was run: (§1)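 M. smegmatis mc2 155 grown on Columbia blood agar with 5% horse blood at 37 °C. Compounds in DMSO, serially diluted in Mueller-Hinton broth or 7H9 T ADC. Inoculum set to McFarland 0.5, then 5 × 10^5 cfu/mL, mixed 1:1 with the dilutions. Read with MTT after 72 h at 37 °C. MIC is the lowest concentration inhibiting growth.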

[2] = tested on: Mycolicibacterium smegmatis MC2 155; assay: Inhibition of Multidrug resistance efflux pump in Mycobacterium smegmatis str. MC2 155 ATCC 700084 assessed as fractional inhibitory concentration index in presence of ethidium bromide
How it was run: (§2)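 Combination testing in MHB broth dilution against mc2 155. Either the modulator or the antibiotic (EtBr or rifampicin) was held in the medium while the partner was serially diluted. 5 × 10^5 cfu/mL inoculum, MTT read-out after 72 h at 37 °C. Fractional inhibitory concentration index derived from the combined MICs.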

[3] = tested on: Mycolicibacterium smegmatis MC2 155; assay: Inhibition of Multidrug resistance efflux pump in Mycobacterium smegmatis str. MC2 155 ATCC 700084 assessed as reduction in ciprofloxacin bromide MIC presence of test compound at 16 mg/L
How it was run: (§3)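 Broth dilution in MHB with strain mc2 155 from blood agar. Modulator at half its MHB MIC was included in the medium while the antibiotic or EtBr was serially diluted. Inoculum 5 × 10^5 cfu/mL. MTT read-out after 72 h at 37 °C. Value is the fold change in MIC.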

[4] = tested on: Mycolicibacterium smegmatis MC2 155; assay: Inhibition of Multidrug resistance efflux pump in Mycobacterium smegmatis str. MC2 155 ATCC 700084 assessed as increase in relative ethidium bromide fluorescence accumulation at 0.5 MIC level by fluorimetric assay (reference value: 6057.1 +/- 508.6 RFU)
How it was run: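 Cells grown in 7H9 T with 10% ADC at 37 °C. Compounds at half their 7H9 T ADC MIC, with 0.5 mg/L EtBr and 0.4% glucose at 37 °C. Fluorescence tracked in a microtiter plate until steady state. Relative fluorescence is the mean of the last 10 min of four assays, compared with the EtBr-only control.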

[5] = tested on: Mycolicibacterium smegmatis MC2 155; assay: Inhibition of Multidrug resistance efflux pump in Mycobacterium smegmatis str. MC2 155 ATCC 700084 assessed as reduction in rifampicin bromide MIC presence of test compound at 16 mg/L; how it was run: as §3
[6] = tested on: Mycolicibacterium smegmatis MC2 155; assay: Inhibition of Multidrug resistance efflux pump in Mycobacterium smegmatis str. MC2 155 ATCC 700084 assessed as fractional inhibitory concentration index in presence of rifampicin; how it was run: as §2
[7] = tested on: Mycolicibacterium smegmatis MC2 155; assay: Inhibition of Multidrug resistance efflux pump in Mycobacterium smegmatis str. MC2 155 ATCC 700084 assessed as reduction in isoniazid bromide MIC presence of test compound at 16 mg/L; how it was run: as §3
[8] = tested on: Mycolicibacterium smegmatis MC2 155; assay: Inhibition of Multidrug resistance efflux pump in Mycobacterium smegmatis str. MC2 155 ATCC 700084 assessed as increase in normalized ethidium bromide fluorescence efflux at 0.5 MIC level by fluorimetric assay (reference value: 0.581 +/- 0.051 ratio)
How it was run: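 Cells grown in 7H9 T ADC at 37 °C and loaded with 4 mg/L EtBr plus 256 mg/L verapamil. EtBr efflux followed fluorometrically in a microtiter plate with compounds at half their 7H9 T ADC MIC. Normalized fluorescence is the mean of the last 10 min of four assays, compared with the EtBr control.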

[9] = tested on: Mycolicibacterium smegmatis; assay: Antimicrobial activity against Mycobacterium smegmatis str. MC2 155 ATCC 700084 incubated for 72 hrs in Mueller-Hinton broth medium by MTT assay; type: functional; conditions: MC2 155 ATCC 700084, 72 h; how it was run: as §1
[10] = tested on: Mycolicibacterium smegmatis MC2 155; assay: Inhibition of Multidrug resistance efflux pump in Mycobacterium smegmatis str. MC2 155 ATCC 700084 assessed as reduction in ethidium bromide MIC presence of test compound at 16 mg/L; how it was run: as §3
[11] = tested on: Mycolicibacterium smegmatis MC2 155; assay: Inhibition of Multidrug resistance efflux pump in Mycobacterium smegmatis str. MC2 155 ATCC 700084 assessed as reduction in ethambutol bromide MIC presence of test compound at 16 mg/L; how it was run: as §3
[12] = tested on: Mycolicibacterium smegmatis MC2 155; assay: Inhibition of Multidrug resistance efflux pump in Mycobacterium smegmatis str. MC2 155 ATCC 700084 assessed as reduction in rifampicin bromide MIC presence of test compound at 64 mg/L; how it was run: as §3
[13] = tested on: Mycolicibacterium smegmatis MC2 155; assay: Inhibition of Multidrug resistance efflux pump in Mycobacterium smegmatis str. MC2 155 ATCC 700084 assessed as reduction in ciprofloxacin bromide MIC presence of test compound at 64 mg/L; how it was run: as §3
[14] = tested on: Mycolicibacterium smegmatis MC2 155; assay: Inhibition of Multidrug resistance efflux pump in Mycobacterium smegmatis str. MC2 155 ATCC 700084 assessed as reduction in ethidium bromide MIC presence of test compound at 64 mg/L; how it was run: as §3
[15] = tested on: Mycolicibacterium smegmatis MC2 155; assay: Inhibition of Multidrug resistance efflux pump in Mycobacterium smegmatis str. MC2 155 ATCC 700084 assessed as reduction in ethambutol bromide MIC presence of test compound at 64 mg/L; how it was run: as §3
[16] = tested on: Mycolicibacterium smegmatis MC2 155; assay: Inhibition of Multidrug resistance efflux pump in Mycobacterium smegmatis str. MC2 155 ATCC 700084 assessed as reduction in isoniazid bromide MIC presence of test compound at 64 mg/L; how it was run: as §3
[17] = tested on: Mycolicibacterium smegmatis MC2 155; assay: (§4) Inhibition of Multidrug resistance efflux pump in Mycobacterium smegmatis str. MC2 155 ATCC 700084 assessed as increase in normalized ethidium bromide fluorescence efflux at 0.5 MIC level by fluorimetric assay
[18] = as §4; set-up: species or system Mycolicibacterium smegmatis MC2 155
[19] = tested on: Mycolicibacterium smegmatis MC2 155; assay: Inhibition of Multidrug resistance efflux pump in Mycobacterium smegmatis str. MC2 155 ATCC 700084 assessed as reduction in ethambutol bromide MIC presence of test compound at 32 mg/L; how it was run: as §3
[20] = tested on: Mycolicibacterium smegmatis MC2 155; assay: Inhibition of Multidrug resistance efflux pump in Mycobacterium smegmatis str. MC2 155 ATCC 700084 assessed as reduction in rifampicin bromide MIC presence of test compound at 32 mg/L; how it was run: as §3
[21] = tested on: Mycolicibacterium smegmatis MC2 155; assay: Inhibition of Multidrug resistance efflux pump in Mycobacterium smegmatis str. MC2 155 ATCC 700084 assessed as reduction in isoniazid bromide MIC presence of test compound at 32 mg/L; how it was run: as §3
[22] = tested on: Mycolicibacterium smegmatis MC2 155; assay: Inhibition of Multidrug resistance efflux pump in Mycobacterium smegmatis str. MC2 155 ATCC 700084 assessed as reduction in ciprofloxacin bromide MIC presence of test compound at 32 mg/L; how it was run: as §3
[23] = tested on: Mycolicibacterium smegmatis MC2 155; assay: Inhibition of Multidrug resistance efflux pump in Mycobacterium smegmatis str. MC2 155 ATCC 700084 assessed as reduction in ethidium bromide MIC presence of test compound at 32 mg/L; how it was run: as §3

`CCCCc1ccc(CCc2ccc(O)c(OC)c2)o1` showed an MIC [1] of no less than 128 µg/mL, a fractional inhibitory concentration index (FICI) [2] of 0.19 and a fold change (FC) [3] of 2. The RFU [4] was 17200, the fold change (FC) [5] was 16 and the fractional inhibitory concentration index (FICI) [6] was 0.19. The fold change (FC) [7] was 4, the Ratio [8] was 0.778 and the MIC [9] was 32 µg/mL (≈ 117 µM). It also gave a fold change (FC) [10] of 8 and a fold change (FC) [11] of 2.
Work on `CCCCC[C@H](O)C[C@@H](O)CCc1ccc(O)c(OC)c1` yielded an MIC [1] of no less than 128 µg/mL, a fold change (FC) [12] of 1 and a fractional inhibitory concentration index (FICI) [2] of 1. For the same compound, the fold change (FC) [13] was 1, the fold change (FC) [14] was 2 and the fold change (FC) [15] was 1. It also gave a fold change (FC) [16] of 1, a fractional inhibitory concentration index (FICI) [6] of 2 and an MIC [9] of no less than 128 µg/mL.
`CCCCCCCC(=O)CCc1ccc(O)c(OC)c1` gave an MIC [1] of no less than 128 µg/mL, a fractional inhibitory concentration index (FICI) [2] of 0.25 and a fold change (FC) [3] of 1. It also gave an RFU [4] of 24600, a fold change (FC) [5] of 4 and a fractional inhibitory concentration index (FICI) [6] of 0.5. The inhibition [17] was “Dose-dependent effect”, the IC50 [18] was 63.6 µM and the fold change (FC) [7] was 4. For the same compound, the Ratio [8] was 0.793, the MIC [9] was 32 µg/mL (≈ 115 µM) and the fold change (FC) [10] was 8. It also gave a fold change (FC) [11] of 1.
For `CCCCC[C@H](O)CC(=O)CCc1ccc(O)c(OC)c1` [GINGEROL], the MIC [1] was no less than 128 µg/mL, the fold change (FC) [12] was 1 and the fractional inhibitory concentration index (FICI) [2] was 1. It also gave a fold change (FC) [13] of 1, a fold change (FC) [14] of 2 and a fold change (FC) [15] of 1. It also gave a fold change (FC) [16] of 1, a fractional inhibitory concentration index (FICI) [6] of 2 and an MIC [9] of no less than 128 µg/mL.
With `CCCCC[C@H](O)C[C@H](O)CCc1ccc(O)c(OC)c1` the MIC [1] was no less than 128 µg/mL, the fold change (FC) [12] was 1 and the fractional inhibitory concentration index (FICI) [2] was 1. For the same compound, the fold change (FC) [13] was 1, the fold change (FC) [14] was 2 and the fold change (FC) [15] was 1. The fold change (FC) [16] was 1, the fractional inhibitory concentration index (FICI) [6] was 2 and the MIC [9] was no less than 128 µg/mL.
Work on `CCCCC[C@H](O)CC(=O)CCc1ccc(OC)c(OC)c1` yielded an MIC [1] of no less than 128 µg/mL, a fold change (FC) [12] of 1 and a fractional inhibitory concentration index (FICI) [2] of 0.63. For the same compound, the RFU [4] was 11800, the fold change (FC) [13] was 1 and the fold change (FC) [14] was 2. It also gave a fold change (FC) [15] of 1, a fold change (FC) [16] of 1 and a fractional inhibitory concentration index (FICI) [6] of 2. For the same compound, the Ratio [8] was 0.746 and the MIC [9] was no less than 128 µg/mL.
`CCCCCCCC(O)CCc1ccc(O)c(OC)c1` (racemic) gave an MIC [1] of 128 µg/mL (≈ 456 µM), a fractional inhibitory concentration index (FICI) [2] of 0.38 and a fold change (FC) [3] of 2. It also gave an RFU [4] of 24700, a fold change (FC) [5] of 4 and a fractional inhibitory concentration index (FICI) [6] of 0.75. It also gave an IC50 [18] of 69.2 µM, a fold change (FC) [7] of 1 and a Ratio [8] of 0.792. It also gave an MIC [9] of 32 µg/mL (≈ 114 µM), a fold change (FC) [10] of 4 and a fold change (FC) [11] of 2.
`CCCCCCC[C@H](O)CC(=O)CCc1ccc(O)c(OC)c1` showed an MIC [1] of no less than 128 µg/mL, a fractional inhibitory concentration index (FICI) [2] of 0.19 and an RFU [4] of 21900. The fold change (FC) [19] was 2, the fold change (FC) [20] was 2 and the fold change (FC) [21] was 2. For the same compound, the fold change (FC) [22] was 2, the fractional inhibitory concentration index (FICI) [6] was 1 and the IC50 [18] was 83.1 µM. For the same compound, the Ratio [8] was 0.795, the MIC [9] was 64 µg/mL (≈ 198 µM) and the fold change (FC) [23] was 8.
Compound `CCCCCC(=O)CC(=O)CCc1ccc(O)c(OC)c1` has an MIC [1] of no less than 128 µg/mL, a fold change (FC) [12] of 4 and a fractional inhibitory concentration index (FICI) [2] of 0.25. For the same compound, the RFU [4] was 17800, the fold change (FC) [13] was 2 and the fold change (FC) [14] was 8. It also gave a fold change (FC) [15] of 1, a fold change (FC) [16] of 2 and a fractional inhibitory concentration index (FICI) [6] of 0.5. The Ratio [8] was 0.789 and the MIC [9] was 128 µg/mL (≈ 438 µM).
